Experimental findings from ChEMBL document CHEMBL2424634, “Synthesis and SAR studies of 5-(pyridin-4-yl)-1,3,4-thiadiazol-2-amine derivatives as potent inhibitors of Bloom helicase” (Bioorg Med Chem Lett, 2013) are described below.

The target in data set [1] is T1, RecQ-like DNA helicase BLM (Homo sapiens, UniProt P54132). The data set can be described thus: Inhibition of BLM (unknown origin) by gel-based DNA unwinding assay.
In data set [2] the target is Bifunctional 3'-5' exonuclease/ATP-dependent helicase WRN (Homo sapiens, UniProt Q14191). Put plainly: Inhibition of WRN (unknown origin) by gel-based DNA unwinding assay.
Data set [3] is filed under the species Homo sapiens. Put plainly: Selectivity ratio of IC50 for WRN (unknown origin) to IC50 for BLM (unknown origin).
In data set [4] the target is T2, ATP-dependent DNA helicase Q1 (Homo sapiens, UniProt P46063).
T2 sequence (P46063 whole entry): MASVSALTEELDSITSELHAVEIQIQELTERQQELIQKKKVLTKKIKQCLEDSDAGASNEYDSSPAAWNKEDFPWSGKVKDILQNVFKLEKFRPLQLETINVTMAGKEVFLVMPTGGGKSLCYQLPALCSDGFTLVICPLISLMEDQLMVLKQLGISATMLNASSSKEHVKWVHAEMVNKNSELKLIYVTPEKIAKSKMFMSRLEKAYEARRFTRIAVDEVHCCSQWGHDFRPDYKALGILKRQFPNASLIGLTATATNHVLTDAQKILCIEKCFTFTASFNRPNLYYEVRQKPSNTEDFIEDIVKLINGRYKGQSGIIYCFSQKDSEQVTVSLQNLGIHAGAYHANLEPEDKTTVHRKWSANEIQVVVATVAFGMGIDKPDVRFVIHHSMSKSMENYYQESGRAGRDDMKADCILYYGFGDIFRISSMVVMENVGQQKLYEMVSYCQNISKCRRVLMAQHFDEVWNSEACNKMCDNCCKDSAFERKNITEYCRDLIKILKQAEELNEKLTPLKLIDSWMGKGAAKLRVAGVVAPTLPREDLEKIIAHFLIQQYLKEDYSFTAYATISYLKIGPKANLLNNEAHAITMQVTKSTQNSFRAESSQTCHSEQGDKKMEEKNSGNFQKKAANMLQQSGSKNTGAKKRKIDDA
Put plainly: Inhibition of RECQ1 (unknown origin) by gel-based DNA unwinding assay.

The target in data set [5] is T1, RecQ-like DNA helicase BLM. The data set can be described thus: Non-competitive inhibition of BLM (unknown origin) using ATP by Lineweaver-Burk double reciprocal plot analysis.
Data set [6] can be described thus: Kinetic solubility of the compound in PBS buffer at pH 7.4. Format: physicochemical. The settings on record: read-out: Kinetic_solubility. Summed up:
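Kinetic solubility in PBS, pH 7.4, determined by chemiluminescent nitrogen detection (CLND) and by UV-Vis detection.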

The nature of data set [7]: Metabolic stability of the compound in mouse plasma assessed as compound remaining after 5 hrs. Format: ADME, cell-free. The settings on record: read-out: Stability.
In data set [8] the target is T1, RecQ-like DNA helicase BLM. The data set can be described thus: Inhibition of BLM (unknown origin) binding to single-stranded DNA by fluorescence polarization analysis. On the technique in general: In fluorescence polarisation assays a small probe gives low polarisation when free and higher when bound to something large.
For a further data set, the system named is Liver. The data set can be described thus: Half life in mouse liver microsomes in presence of NADPH. Format: ADME, Microsome. A general note: Microsomes from liver hold many membrane-bound enzymes, among them those of drug oxidation.
Data set [9] deals with T1, RecQ-like DNA helicase BLM. The data set can be described thus: Inhibition of BLM in human PSNF5 cells assessed as increase of sister chromatid exchange at 1 to 5 uM. Format: cell-based. The gist of the method: (§1)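 Used an isogenic pair of cell lines derived from GM08505 Bloom syndrome cells: PSNF5 (expresses BLM) and PSNG13 (lacks BLM). Cells were treated across a dose range and sister chromatid exchange frequency was scored.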

In data set [10] the target is T1, RecQ-like DNA helicase BLM. Put plainly: Displacement of TAMRA-labeled oligonucleotide from BLM (unknown origin).
For data set [11], the species on record is Homo sapiens. The data set can be described thus: Increase of sister chromatid exchange in human BLM-deficient PSNG13 cells at 1 to 5 uM. Format: functional. Summed up:
as §1

Structures are written as SMILES. In brackets after ≈: the same amount, converted by molar mass. Activity calls are given as the source filed them. The calls are words filed in the database; no cut-off is given here.

Bifunctional 3'-5' exonuclease/ATP-dependent helicase WRN, sequence (Q14191 whole entry): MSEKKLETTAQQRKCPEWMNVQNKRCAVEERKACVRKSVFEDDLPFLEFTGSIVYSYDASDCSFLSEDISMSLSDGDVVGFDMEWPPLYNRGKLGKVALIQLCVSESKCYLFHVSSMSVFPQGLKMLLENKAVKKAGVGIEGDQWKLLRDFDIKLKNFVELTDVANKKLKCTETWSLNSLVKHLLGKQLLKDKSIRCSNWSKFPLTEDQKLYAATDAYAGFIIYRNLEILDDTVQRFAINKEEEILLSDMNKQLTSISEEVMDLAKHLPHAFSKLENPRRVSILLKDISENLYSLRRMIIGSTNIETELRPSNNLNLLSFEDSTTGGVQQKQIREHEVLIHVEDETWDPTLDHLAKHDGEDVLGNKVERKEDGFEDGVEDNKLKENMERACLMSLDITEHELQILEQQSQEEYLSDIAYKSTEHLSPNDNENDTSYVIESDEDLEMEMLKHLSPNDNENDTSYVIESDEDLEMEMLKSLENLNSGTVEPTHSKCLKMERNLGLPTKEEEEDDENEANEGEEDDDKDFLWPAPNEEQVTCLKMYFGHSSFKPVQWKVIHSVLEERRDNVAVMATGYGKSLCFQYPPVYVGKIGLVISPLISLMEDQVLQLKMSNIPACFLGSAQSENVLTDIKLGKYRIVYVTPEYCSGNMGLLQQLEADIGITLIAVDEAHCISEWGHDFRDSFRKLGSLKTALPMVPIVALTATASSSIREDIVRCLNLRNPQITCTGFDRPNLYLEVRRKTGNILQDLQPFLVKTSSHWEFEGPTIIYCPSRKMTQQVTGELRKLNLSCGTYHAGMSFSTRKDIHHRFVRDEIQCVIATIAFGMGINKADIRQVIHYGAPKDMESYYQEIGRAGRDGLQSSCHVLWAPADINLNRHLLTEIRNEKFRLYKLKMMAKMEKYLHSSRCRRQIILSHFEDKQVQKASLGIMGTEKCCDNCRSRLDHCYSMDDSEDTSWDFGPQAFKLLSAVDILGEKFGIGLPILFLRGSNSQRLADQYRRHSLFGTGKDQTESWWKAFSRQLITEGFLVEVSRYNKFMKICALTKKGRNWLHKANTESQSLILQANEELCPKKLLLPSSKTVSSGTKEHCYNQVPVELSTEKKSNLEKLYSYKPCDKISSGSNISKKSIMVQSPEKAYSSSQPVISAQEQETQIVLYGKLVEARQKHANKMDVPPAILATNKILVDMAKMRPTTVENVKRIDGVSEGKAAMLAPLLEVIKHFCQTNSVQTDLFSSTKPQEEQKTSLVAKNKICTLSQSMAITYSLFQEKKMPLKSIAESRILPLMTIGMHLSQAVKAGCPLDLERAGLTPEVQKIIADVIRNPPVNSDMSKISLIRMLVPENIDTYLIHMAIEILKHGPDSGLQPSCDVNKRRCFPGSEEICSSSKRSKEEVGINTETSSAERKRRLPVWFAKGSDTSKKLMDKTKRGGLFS
T1 sequence (P54132 whole entry): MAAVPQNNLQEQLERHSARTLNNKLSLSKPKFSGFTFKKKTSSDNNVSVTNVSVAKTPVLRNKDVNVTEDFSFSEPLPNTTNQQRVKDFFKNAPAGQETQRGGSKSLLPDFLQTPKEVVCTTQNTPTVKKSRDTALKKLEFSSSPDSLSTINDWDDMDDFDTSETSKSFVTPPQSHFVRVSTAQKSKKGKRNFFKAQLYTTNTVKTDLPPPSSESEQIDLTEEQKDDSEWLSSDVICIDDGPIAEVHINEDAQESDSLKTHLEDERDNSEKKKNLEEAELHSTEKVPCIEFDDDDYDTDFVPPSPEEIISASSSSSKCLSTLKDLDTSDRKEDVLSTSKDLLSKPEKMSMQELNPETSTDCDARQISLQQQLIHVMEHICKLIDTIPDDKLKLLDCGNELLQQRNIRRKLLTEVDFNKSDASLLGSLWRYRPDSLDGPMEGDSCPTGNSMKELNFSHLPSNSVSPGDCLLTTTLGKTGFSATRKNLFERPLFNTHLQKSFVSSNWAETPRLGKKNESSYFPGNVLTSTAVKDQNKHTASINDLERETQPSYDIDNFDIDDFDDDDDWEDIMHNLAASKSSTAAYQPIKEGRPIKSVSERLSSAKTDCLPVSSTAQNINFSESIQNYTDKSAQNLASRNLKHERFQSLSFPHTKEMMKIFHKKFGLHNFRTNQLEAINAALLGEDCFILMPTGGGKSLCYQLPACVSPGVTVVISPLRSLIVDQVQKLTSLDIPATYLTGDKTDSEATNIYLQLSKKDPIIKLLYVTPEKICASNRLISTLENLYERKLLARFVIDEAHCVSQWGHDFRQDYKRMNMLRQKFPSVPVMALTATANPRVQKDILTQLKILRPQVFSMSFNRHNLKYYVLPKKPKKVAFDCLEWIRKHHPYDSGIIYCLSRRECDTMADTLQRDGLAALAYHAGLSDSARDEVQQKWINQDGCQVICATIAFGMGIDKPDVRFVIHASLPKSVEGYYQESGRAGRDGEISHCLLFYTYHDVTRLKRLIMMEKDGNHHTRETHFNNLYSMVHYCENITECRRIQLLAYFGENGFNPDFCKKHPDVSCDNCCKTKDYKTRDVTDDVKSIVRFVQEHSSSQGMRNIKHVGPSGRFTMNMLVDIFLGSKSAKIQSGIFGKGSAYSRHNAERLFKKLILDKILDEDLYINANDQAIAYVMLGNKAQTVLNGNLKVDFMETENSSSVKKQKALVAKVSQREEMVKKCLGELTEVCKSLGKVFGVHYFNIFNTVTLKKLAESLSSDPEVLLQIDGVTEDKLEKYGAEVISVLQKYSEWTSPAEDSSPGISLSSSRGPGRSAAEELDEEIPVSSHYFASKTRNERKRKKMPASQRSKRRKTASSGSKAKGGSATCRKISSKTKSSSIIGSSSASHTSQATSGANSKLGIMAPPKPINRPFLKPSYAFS

`O=C(Nc1ccc(Cl)c(Cl)c1)Nc1ccnc(-c2ccncc2)n1`: the IC50 result in data set [1] is given as “Not Active”. On to `O=C(Nc1ccc(Cl)c(C(F)(F)F)c1)Nc1nnc(-c2ccncc2)s1`, for which, in data set [1] (read-out: IC50), the IC50 stood at 7.1 µM.

With `O=C(Cc1ccc2ccccc2c1)Nc1nnc(-c2ccncc2)s1`, the IC50 result in data set [1] is reported as “Not Active”. On the same count and under the same terms, under `O=C(Nc1ccc(Cl)c(Cl)c1)Nc1nnc(NC2CCNCC2)s1` stands “Not Active”.

Consider `Cc1cc(NC(=O)Nc2nnc(-c3ccncc3)s2)ccc1Cl`, for which, in data set [1] (read-out: IC50), the IC50 is 7.9 µM. As for `O=C(Nc1ccccc1)Nc1nnc(-c2ccncc2)s1`, the 50% inhibitory concentration (IC50) result in data set [1] was “Not Active”. In the case of `Cc1cc(NC(=O)Nc2nnc(-c3ccncc3)s2)ccc1-c1cn[nH]c1`, in [1] (read-out: IC50), the half-inhibitory concentration (IC50) worked out at 16.8 µM.

On to `O=C(Nc1ccc(F)cc1)Nc1nnc(-c2ccncc2)s1`, for which the IC50 in [1] (read-out: IC50) came out at 14.1 µM.

In the case of `O=C(Nc1ccc(Cl)c(Cl)c1)N1CCC(c2ccncc2)C1` (stereo not given), the IC50 entry in [1] is reported as “Not Active”. Still for that read-out and setting: under `O=C(Nc1ccc(Cl)c(Cl)c1)Nc1nnc(C2CCCCC2)s1` stands “Not Active”; under `O=C(Nc1ccc(Cl)c(Cl)c1)N1CCN(c2ccncc2)CC1`, “Not Active”. In the case of `N#Cc1cc(NC(=O)Nc2nnc(-c3ccncc3)s2)ccc1Br`, the figures for the IC50 in data set [1] (read-out: IC50), in [2] and in [4] were 0.11 µM, 1100 nM and more than 50 µM, respectively. Also, the Ratio IC50 in the data set filed under Homo sapiens [3] was 10.

For `N#Cc1cccc(NC(=O)Nc2nnc(-c3ccncc3)s2)c1`, in [1] (read-out: IC50), the 50% inhibitory concentration (IC50) turned out to be 8.9 µM.

Turning to `Nc1ccc(NC(=O)Nc2nnc(-c3ccncc3)s2)cc1C(F)(F)F`, the 50% inhibitory concentration (IC50) in data set [1] (read-out: IC50) stood at 40 µM. Still for that read-out and setting: under `Nc1ccc(-c2nnc(NC(=O)Nc3ccc(Cl)c(Cl)c3)s2)cc1` stands 49 µM; under `O=C(Nc1ccc(-n2cncn2)c(F)c1)Nc1nnc(-c2ccncc2)s1`, 14.1 µM.

For `O=C(Nc1ccc(Cl)c(Cl)c1)Nc1cc(-c2ccncc2)n[nH]1`, the half-maximal inhibitory concentration (IC50) result in data set [1] was “Not Active”. In the case of `O=C(Nc1ccc(-n2cncn2)c(C(F)(F)F)c1)Nc1nnc(-c2ccncc2)s1`, the half-inhibitory concentration (IC50) in [1] (read-out: IC50) was determined as 36 µM.

Take `O=C(Nc1ccc(Cl)c(Cl)c1)Nc1cccc(-c2ccncc2)n1`: the IC50 in data set [1] (read-out: IC50) was 4 µM. For the compound `N#Cc1cc(NC(=O)Nc2nnc(-c3ccncc3)s2)ccc1-c1cn[nH]c1`, the inhibition result in [5] and in data set [10] was “Active” throughout. Also, the IC50 in data set [1] (read-out: IC50) is 1.1 µM; in data set [2], 7100 nM; in data set [4], more than 50 µM. In addition, the solubility kinetic in [6] came to 10 µM (≈ 3.88 µg/mL). In the data set filed under Homo sapiens [3], the Ratio IC50 amounted to 6.5. Moreover, the remaining at 5 h in data set [7] turned out to be 100%. For the same compound, the inhibition entry in data set [8] and in [9] was “Dose-dependent effect” throughout. Also, in the data set on Liver, the t1/2 was more than 80 min. Further, in the data set filed under Homo sapiens [11], the result was inactive. For the compound `O=C(Nc1ccc(Cl)c(Cl)c1)Nc1ccc(-c2ccncc2)s1`, the IC50 entry in [1] is “Not Active”. Still for that read-out and setting: under `CN1CCN(c2nnc(NC(=O)Nc3ccc(Cl)c(Cl)c3)s2)CC1` stands “Not Active”; under `O=C(Nc1nnc(-c2ccncc2)s1)Oc1ccc2ccccc2c1`, “Not Active”. Still for that read-out and setting: under `O=C(Nc1ccc(Cl)c(Cl)c1)Nc1nnc(N2CCNCC2)s1` stands “Not Active”; under `O=C(Nc1ccc(Cl)c(Cl)c1)Nc1nnc(-c2ccncc2)o1`, “Not Active”. `Cc1cc(NC(=O)Nc2nnc(-c3ccncc3)s2)ccc1Br`: the IC50 in data set [1] (read-out: IC50) came out at 13.4 µM. As for `O=C(Nc1ccc(F)c(C(F)(F)F)c1)Nc1nnc(-c2ccncc2)s1`, the concentration for half-maximal inhibition (IC50) in data set [2] was 2700 nM; in [4], more than 50 µM. Besides, the solubility kinetic in [6] was 1 µM (≈ 0.383 µg/mL). The remaining at 5 h in data set [7] is 100%. The t1/2 with Liver is more than 80 min. On to `Cc1cc(NC(=O)Nc2nnc(-c3ccncc3)s2)ccc1C#N`, for which the IC50 in data set [1] (read-out: IC50) was 3.2 µM. The same measure, in the same setting: the result for `O=C(Nc1ccc(F)c(F)c1)Nc1nnc(-c2ccncc2)s1` reads 8.9 µM. For `O=C(Nc1ccc(Cl)c(Cl)c1)NC1CCN(c2ccncc2)CC1`, the half-inhibitory concentration (IC50) entry in [1] is recorded as “Not Active”. Take `N#Cc1ccc(NC(=O)Nc2nnc(-c3ccncc3)s2)cc1Cl`: the IC50 in data set [1] (read-out: IC50) was found to be 1.6 µM.

As to `N#Cc1cc(NC(=O)Nc2nnc(-c3ccncc3)s2)ccc1-c1ccc[nH]1`, the 50% inhibitory concentration (IC50) in data set [1] (read-out: IC50) is 1.8 µM.

Regarding `N#Cc1ccc(NC(=O)Nc2nnc(-c3ccncc3)s2)cc1C(F)(F)F`, in data set [1] (read-out: IC50), the IC50 was found to be 5.6 µM.

As to `NC(=Nc1ccc(Cl)c(Cl)c1)Nc1nnc(-c2ccncc2)s1`, in [1] (read-out: IC50), the half-inhibitory concentration (IC50) is 14.1 µM. For the compound `O=C(Nc1ccc(Cl)c(Cl)c1)Nc1nnc(-c2ccccc2)s1`, the IC50 entry in data set [1] was “Not Active”.

For `N#Cc1cc(NC(=O)Nc2nnc(-c3ccncc3)s2)ccc1F`, the half-inhibitory concentration (IC50) in [1] (read-out: IC50) is 0.3 µM; in data set [2], 2200 nM; in data set [4], more than 50 µM. Besides, the Ratio IC50 in the data set filed under Homo sapiens [3] worked out at 7.3. `O=C(Nc1ccc(Cl)c(Cl)c1)Nc1nnc(-c2ccccn2)s1`: the concentration for half-maximal inhibition (IC50) result in data set [1] was “Not Active”. Turning to `O=C(Nc1ccc(Br)c(Br)c1)Nc1nnc(-c2ccncc2)s1`, the IC50 in data set [1] (read-out: IC50) amounted to 2.1 µM; in [2], 2900 nM. The Ratio IC50 in the data set filed under Homo sapiens [3] was 1.4. For the compound `O=C(Nc1ccc(Cl)c(Cl)c1)Nc1nnc(-c2cccnc2)s1`, in data set [1] (read-out: IC50), the half-inhibitory concentration (IC50) was found to be 3.5 µM.

For the compound `O=c1c(Nc2ccc(Cl)c(Cl)c2)c(Nc2nnc(-c3ccncc3)s2)c1=O`, the IC50 in data set [1] (read-out: IC50) was determined as 4.3 µM.

With `O=C(Nc1ccc(Cl)cc1)Nc1nnc(-c2ccncc2)s1`, the half-maximal inhibitory concentration (IC50) in data set [1] (read-out: IC50) came out at 40 µM. Take `N#Cc1cc(NC(=O)Nc2nnc(-c3ccncc3)s2)ccc1Cl`: the values for the IC50 in data set [1] (read-out: IC50) and in data set [2] were 0.1 µM and 1600 nM, respectively. The Ratio IC50 in the data set listed under Homo sapiens [3] amounted to 16.

Consider `O=S(=O)(Cc1ccc(Cl)c(Cl)c1)Nc1nnc(-c2ccncc2)s1`, for which the IC50 result in data set [1] was “Not Active”.

`CN(C(=O)Nc1ccc2ccccc2c1)c1nnc(-c2ccncc2)s1`: the concentration for half-maximal inhibition (IC50) result in data set [1] is “Not Active”.

Take `S=C(Nc1ccc(Cl)c(Cl)c1)Nc1nnc(-c2ccncc2)s1`: the IC50 in data set [1] (read-out: IC50) came to 4 µM. In the case of `N#C/N=C(/Nc1ccc(F)c(C(F)(F)F)c1)Nc1nnc(-c2ccncc2)s1`, the half-maximal inhibitory concentration (IC50) entry in [1] is on record as “Not Active”. Take `Cc1cc(NC(=O)Nc2nnc(-c3ccncc3)s2)ccc1F`: the IC50 in data set [1] (read-out: IC50) was 15.8 µM. Still for that read-out and setting: the result for `Nc1cc(NC(=O)Nc2nnc(-c3ccncc3)s2)ccc1Cl` reads 11.2 µM; that for `N#Cc1ccc(NC(=O)Nc2nnc(-c3ccncc3)s2)cc1Br`, 0.91 µM; that for `O=C(Nc1ccc(Br)cc1)Nc1nnc(-c2ccncc2)s1`, 12.6 µM. On to `O=C(Nc1ccc(Cl)c(Cl)c1)Nc1ncc(-c2ccncc2)s1`, for which the half-maximal inhibitory concentration (IC50) result in data set [1] is “Not Active”.

With `O=C(Nc1ccc(Cl)c(Cl)c1)Nc1nc(-c2ccncc2)cs1`, in [1] (read-out: IC50), the IC50 was determined as 28.1 µM.

In the case of `O=C(Nc1ccc(Cl)c(Cl)c1)Nc1nnc(-c2ccncc2)s1`, the figures for the concentration for half-maximal inhibition (IC50) in data set [1] (read-out: IC50), in data set [2] and in data set [4] were 1.4 µM, 3400 nM and more than 50 µM, respectively. Besides, the Ratio IC50 in the data set listed under Homo sapiens [3] was determined as 2.4.

As to `O=C(Nc1ccc(Cl)c([N+](=O)[O-])c1)Nc1nnc(-c2ccncc2)s1`, the IC50 in data set [1] (read-out: IC50) was 1.3 µM. Turning to `O=C(Nc1ccc(-n2ccnc2)c(F)c1)Nc1nnc(-c2ccncc2)s1`, the IC50 in data set [1] (read-out: IC50) is 10 µM. Still for that read-out and setting: the result for `O=C(Nc1ccc(-c2cn[nH]c2)c(C(F)(F)F)c1)Nc1nnc(-c2ccncc2)s1` reads 14.2 µM; that for `N#Cc1ccc(NC(=O)Nc2nnc(-c3ccncc3)s2)cc1`, 7.9 µM.

By IC50 is commonly meant the concentration at which inhibition is half-maximal.
